Rows were chosen to be rich in hits. Some 2.4% of all compounds tested hit in one or more screens of this group.
Neddyl block = inhibitors of cullin neddylation, primary screen, biochemical, TR-FRET, uHTS, NAE and Ubc12 | inhibition, % at 25 µM | 360,000 compounds, 0.58% hits | NEDD8-conjugating enzyme Ubc12 (Homo sapiens) + NEDD8-activating enzyme E1 regulatory …; in the data active = inhibition above about 36%
Target sequence (P61081 whole entry, looked up): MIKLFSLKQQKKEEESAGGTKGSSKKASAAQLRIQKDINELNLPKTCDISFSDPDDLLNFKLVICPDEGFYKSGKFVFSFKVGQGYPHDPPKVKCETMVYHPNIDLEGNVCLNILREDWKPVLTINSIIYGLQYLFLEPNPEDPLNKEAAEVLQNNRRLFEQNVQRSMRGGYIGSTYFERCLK
Target sequence (Q13564 whole entry, looked up): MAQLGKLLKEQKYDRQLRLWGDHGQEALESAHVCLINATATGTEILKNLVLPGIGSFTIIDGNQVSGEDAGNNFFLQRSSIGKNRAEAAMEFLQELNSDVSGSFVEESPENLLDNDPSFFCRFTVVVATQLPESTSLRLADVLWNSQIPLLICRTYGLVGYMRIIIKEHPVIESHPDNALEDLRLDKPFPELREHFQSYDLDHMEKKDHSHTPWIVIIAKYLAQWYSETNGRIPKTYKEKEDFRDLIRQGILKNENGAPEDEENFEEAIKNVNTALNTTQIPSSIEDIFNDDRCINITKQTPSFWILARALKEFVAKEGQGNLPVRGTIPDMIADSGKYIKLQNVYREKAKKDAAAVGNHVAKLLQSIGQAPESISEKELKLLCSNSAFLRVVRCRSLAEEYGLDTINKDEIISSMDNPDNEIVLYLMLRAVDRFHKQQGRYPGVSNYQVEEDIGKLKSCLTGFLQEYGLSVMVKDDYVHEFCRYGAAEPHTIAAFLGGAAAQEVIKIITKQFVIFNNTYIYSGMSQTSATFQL
HNF4A DNA FP = change in binding of human HNF4A to DNA, primary screen, biochemical, fluorescence polarization, FITC-DNA | 1 h | AID 1224865, 2016 | 360,000 compounds, 0.3% hits | Hepatocyte nuclear factor 4-alpha (Homo sapiens), P41235 | activity change, % at 10 µM; in the data active = activity change above about 30%, passing the limit was not always enough
PREPL inh = PREPL enzyme inhibitors, primary screen, biochemical, fluorescence polarization | inhibition, % at 5.96 µM | recombinant PREPL, fluorescence polarization activity-based probe | Prolyl endopeptidase-like (Homo sapiens), Q4J6C6 | 320,000 compounds, 0.68% hits; in the data active = inhibition above about 43%
CSN deneddyl inh = inhibitors of CSN-mediated cullin deneddylation, primary screen, biochemical, fluorescence polarization, uHTS; COP9 signalosome complex subunit 5 (Homo sapiens), Q92905; Purified CSN, SCF-Nedd8-OG deneddylation; inhibition, % at 12.5 µM; 360,000 compounds, 0.38% hits;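 active = pattern-corrected inhibition above about 35%, with an unprinted fluorescence ratio check between 0.5 and 1.5, limit read from the data, passing the limit was not always enough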
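Assay system: purified human Csn5 enzyme expressed in HEK293T cells; Input: 0.24 nM Csn5 enzyme, final concentration; Reagent: 10 nM SCFSkp2-Nedd8OG; Compound dosing: 12.5 µM single point; Times: reaction 90 min, room temperature; Technique: fluorescence polarization readout.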
TbMetRS inhib = T. brucei MetRS inhibitors, primary screen, biochemical, luminescence; purified T. brucei MetRS, ATP depletion, Kinase-Glo luminescence; methionyl-tRNA synthetase (Trypanosoma brucei brucei); 360,000 compounds, 0.4% hits; inhibition, % at 11.9 µM;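 active = inhibition above a per-plate cutoff of the control wells' mean inhibition plus 3 SD, cut at about 5.5% in these data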
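Material: T. brucei methionyl-tRNA synthetase, purified; reagent: substrates ATP, L-methionine and bulk Escherichia coli tRNA; dosing: 11.9 µM single point; timing: 15 min plus 2 h at 25 °C; detection: luminescence of leftover ATP; evaluation: % inhibition; control set: DMSO-only wells as low control; replicates: singlicate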
Rpn11 block = Rpn11 (PSMD14) deubiquitinase inhibitors, primary screen, biochemical, fluorescence polarization, uHTS. inhibition, % at 20 µM. 360,000 compounds, 0.59% hits. 26S proteasome non-ATPase regulatory subunit 14 (Homo sapiens), O00487. human 26S proteasome, Ub4-pepOG fluorescence polarization; 20S core pre-blocked with epoxomicin;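 active = inhibition at 20 µM, scaled to each plate's controls, above about 33%, limit read from the data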
TbMetRS confirm = T. brucei MetRS inhibitors, confirmation, biochemical, luminescence | shares compounds with TbMetRS inhib | T. brucei MetRS enzyme, luminescence (ATP depletion) | inhibition, % at 11.9 µM | 1,400 compounds, 93% hits; in the data active = inhibition above about 7%
Jurkat tox = Jurkat T cell cytotoxicity, cytotoxicity control for T. brucei MetRS inhibitor project, luminescence, high throughput; inhibition, % at 8.3 µM; 1,400 compounds, 12% hits; shares compounds with TbMetRS inhib; Jurkat cells viability, ATP luminescence; AID 624413, 2012; in the data active = inhibition above about 15%
TbMetRS FP orth = T. brucei MetRS inhibitors, orthogonal assay for T. brucei MetRS inhibitor project, biochemical, fluorescence polarization. shares compounds with TbMetRS inhib. purified T. brucei MetRS. inhibition, % at 11.9 µM. 1,400 compounds, 44% hits. AID 651607, 2012; in the data active = inhibition above about 17%
Each line names hits and unclear results; the compound was inactive in the other large screens (follow-up assays come after a bar, where shown).

CC(C)(C)n1nnnc1C(c1cc2ccccc2o1)N1CCOCC1 (stereo unspecified)	none (no result: PREPL inh, Rpn11 block)
Cc1ccc(C(=O)C(OC(=O)c2cnccn2)c2ccccc2)cc1 (stereo unspecified)	none
O=C(Cn1c2[n+](c3ccc(C(F)(F)F)cc31)CCCCC2)Nc1ccccc1	TbMetRS inhib 28 | TbMetRS confirm 35 | Jurkat tox inactive | TbMetRS FP orth inactive
Cc1cc(Br)ccc1OCCCCNCCO	TbMetRS inhib 6.1 | TbMetRS confirm 11 | Jurkat tox inactive | TbMetRS FP orth inactive
CC(=O)OC[C@H]1O[C@@H](O[C@H]2C[C@]3(C)C(C[C@@H](O)C4C([C@]5(C)CC[C@@H](C(C)(C)O)O5)CC[C@]43C)[C@@]3(C)CC[C@H](O)C(C)(C)C23)[C@H](O[C@@H]2O[C@@H](C)[C@H](O)[C@@H](O)[C@H]2O)[C@@H](O)[C@@H]1O (stereo partly specified)	none
CCOc1cccc(CNc2ccc(O)cc2)c1OCc1ccc(Cl)cc1	none
O=C(Cn1cc(C(=O)C(=O)N2CCOCC2)c2ccccc21)Nc1cccc(C(F)(F)F)c1	TbMetRS inhib 90 (no result: PREPL inh) | TbMetRS confirm 97 | Jurkat tox inactive | TbMetRS FP orth 95
C=CCNc1ncnc2ccccc12	none
O=C(NCc1nc2ccccc2[nH]1)C1=C[C@H](c2ccc(C(F)(F)F)cc2)C[C@H](OCc2ccc(CO)cc2)O1	TbMetRS inhib 18 | TbMetRS confirm 49 | Jurkat tox inactive | TbMetRS FP orth 30
COc1cc(/C=C(\C#N)c2nc3ccccc3[nH]2)ccc1Oc1ccc([N+](=O)[O-])cn1	TbMetRS inhib 21 | TbMetRS confirm 63 | Jurkat tox 24 | TbMetRS FP orth 37
CC(C)c1ccc(N)c(S(=O)(=O)O)c1	TbMetRS inhib 7.7 | TbMetRS confirm inactive | Jurkat tox inactive | TbMetRS FP orth inactive
CC1(C(=O)NS(=O)(=O)c2ccc(Cl)cc2)CCN1C(=O)c1cccc(F)c1 (stereo unspecified)	none (no result: PREPL inh)
C=CCNC(=S)NNC(=O)c1ccc(=O)n(Cc2ccc(Cl)cc2Cl)c1	TbMetRS inhib 34 | TbMetRS confirm 44 | Jurkat tox inactive | TbMetRS FP orth 32
O=C(NCc1nc2ccccc2[nH]1)C1=C[C@H](c2ccc(Br)cc2)C[C@H](OCc2ccc(CO)cc2)O1	TbMetRS inhib 66 | TbMetRS confirm 98 | Jurkat tox inactive | TbMetRS FP orth 75
Nc1c(C(=O)Nc2nccs2)sc2nc(-c3cccs3)cc(C(F)(F)F)c12	none (not shown: Rpn11 block)
Cc1cc(Cl)ccc1OCc1nnc2n1CCCCC2	TbMetRS inhib 9.4 | TbMetRS confirm 20 | Jurkat tox inactive | TbMetRS FP orth inactive
O=C1CSC(=S)N1N=Cc1ccc(OCc2ccccc2)cc1	none (no result: PREPL inh)
CSc1nc2ccccc2n1CC(=O)Nc1cc(C(F)(F)F)ccc1N1CCOCC1	TbMetRS inhib 13 | TbMetRS confirm 21 | Jurkat tox inactive | TbMetRS FP orth inactive
CNC(=S)N1N=C(c2ccc(Br)cc2)CC1c1ccc(Br)cc1 (stereo unspecified)	none
C=CCNc1ncnc2c1[nH]c1ccc(Cl)cc12	TbMetRS inhib 51 | TbMetRS confirm 64 | Jurkat tox 18 | TbMetRS FP orth 38
COc1ccccc1CNC(=O)Nc1nnc([C@H]2C[C@H](O)[C@@H](CO)O2)s1	none (no result: PREPL inh)
O=c1[nH]c(CSc2ncc(C(F)(F)F)cc2Cl)nc2ccccc12	TbMetRS inhib 53 | TbMetRS confirm 77 | Jurkat tox inactive | TbMetRS FP orth 54
O=c1[nH]c(Cc2cccc(C(F)(F)F)c2)nc2ccccc12	TbMetRS inhib 51 | TbMetRS confirm 55 | Jurkat tox inactive | TbMetRS FP orth 27
O=C(NCc1ccccc1)C1=C[C@@H](c2csc3ccccc23)C[C@@H](OCCCCO)O1	none (no result: Neddyl block, HNF4A DNA FP, CSN deneddyl inh, TbMetRS inhib, Rpn11 block)
C=CCNc1ncnc2c1[nH]c1ccccc12	TbMetRS inhib 21 | TbMetRS confirm 35 | Jurkat tox inactive | TbMetRS FP orth inactive
O=C(NCc1nc2ccccc2[nH]1)C1=C[C@@H](c2csc3ccccc23)C[C@@H](OCCCCO)O1	TbMetRS inhib 72 | TbMetRS confirm 101 | Jurkat tox inactive | TbMetRS FP orth 77
CCCCN1C[C@H](CSC)[C@@H](CC(=O)Nc2ccc(Br)cc2)C1=O	TbMetRS inhib 37 (no result: PREPL inh) | TbMetRS confirm 54 | Jurkat tox inactive | TbMetRS FP orth 25
C#Cc1ccc([C@H]2C=C(C(=O)NCc3nc4ccccc4[nH]3)O[C@@H](OCc3ccc(CO)cc3)C2)cc1	TbMetRS inhib 32 | TbMetRS confirm 85 | Jurkat tox inactive | TbMetRS FP orth 68
O=C(Cn1nnc(-c2ccccc2NC(=O)c2cccs2)n1)Nc1ccccc1	none
NC(CCc1ccccc1)c1csc(Nc2cnccn2)n1 (stereo unspecified)	none (no result: PREPL inh)
CCCn1c(NCc2cc(OC)ccc2OC)nc2ccccc21	TbMetRS inhib 11 | TbMetRS confirm 20 | Jurkat tox inactive | TbMetRS FP orth inactive
CCn1c(SCC(=O)c2c[nH]c3ccccc23)nc2cc(S(=O)(=O)N3CCOCC3)ccc21	TbMetRS inhib 18 | TbMetRS confirm 82 | Jurkat tox inactive | TbMetRS FP orth 60
O=C(N/N=C/c1ccccc1C(F)(F)F)c1ccc2nc[nH]c2c1	none
Cc1noc(C)c1-c1ccc(C(=O)Nc2ccccc2)c2occc12	none (no result: PREPL inh)
Cc1cc(Cl)cc(C)c1OCCCCCn1ccnc1	TbMetRS inhib 7.8 | TbMetRS confirm 19 | Jurkat tox inactive | TbMetRS FP orth inactive
O=S(=O)(c1ccc2ccccc2c1)N1CCc2ccccc21	none (no result: PREPL inh)
O=C(c1ccc(OC2CCN(CCCc3ccccc3)CC2)cc1)N1CCCC1	none
C#Cc1ccc([C@H]2C=C(C(=O)NCc3nc4ccccc4[nH]3)O[C@@H](OCC)[C@@H]2CCCO)cc1	TbMetRS inhib 12 | TbMetRS confirm 36 | Jurkat tox inactive | TbMetRS FP orth 17
Cc1ccccc1/C=N/Nc1ccnc2cc(Cl)ccc12	none
COC(=O)c1ccc(OC(=O)CS(=O)c2ccccc2[N+](=O)[O-])cc1 (stereo unspecified)	none

Source: PubChem
